High-throughput results as filed in PubChem.
FN deposit inh = inhibitors of fibronectin matrix deposition, primary screen, AH1F cells, Alexa488-fibronectin fluorescence, plate reader. AH1F fibroblasts, overnight. inhibition, % at 12.6 µM. hit rate 0.086% among 350,000. AID 743247, 2014;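 active = mean inhibition across replicates of 30% or more, regardless of how many single replicates reach that level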;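 also: positive control wells lacked labelled fibronectin entirely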
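material = AH1F fibroblast monolayer depositing Alexa488-labelled fibronectin into matrix | amount = 10000 AH1F cells/well | buffer or medium = DMEM plus 2% serum, read in PBS | incubation = 1 h cell adhesion before compound, then overnight fibronectin incubation | detection = fluorescence at 485 nm excitation, 525 nm emission | evaluation = percent inhibition as loss of matrix-bound fibronectin fluorescence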
SKKanGAS inh = S. pyogenes SKKanGAS growth inhibitors in kanamycin, primary screen, streptokinase expression inhibitor project, SKKanGAS strain, BacTiter-Glo luminescence | hit rate 1.3% among 300,000 | inhibition, % at 7.5 µM | 6 h;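 active = mean replicate score, as percent of positive control median, at least 50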;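 also: strain carries kanamycin resistance gene driven by streptokinase promoter and grows in 40 µg/ml kanamycin; loss of luminescence reflects streptokinase promoter inhibition or plain growth inhibition; 0% = median of DMSO wells and 100% = positive control at its reference dose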
CSC inhib = cancer stem cell viability inhibitors, primary screen, luminescence; cancer stem cell-like cells viability; inhibition, % at 7.5 µM; hit rate 1.1% among 300,000; in the data active = inhibition above about 75%; tested in HMLE shEcad cells
PfHsp90 yeast 2 = growth inhibition of PfHsp90-expressing yeast, primary screen, antimalarial PfHsp90 inhibitor project, S. cerevisiae, BacTiter-Glo luminescence, single point, set 2 | inhibition, % at 9.4 µM | BacTiter-Glo ATP, 48 h; yeast lacking PDR1 and PDR3 efflux regulators | hit rate 0.32% among 310,000 | AID 504621, 2011;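 active = every replicate shows inhibition above about 80%, whatever the replicate mean, limit read from the data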;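 also: 0% = DMSO neutral controls and 100% = 20 µM radicicol positive controls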
PglD DTNB = C. jejuni PglD acetyltransferase inhibitors, primary screen, biochemical, DTNB colorimetric, single point; UDP-N-acetylbacillosamine N-acetyltransferase PglD (Campylobacter jejuni); purified PglD enzyme, DTNB colorimetric CoA detection; inhibition, % at 12.5 µM; hit rate 0.098% among 360,000; AID 602405, 2012; in the data active = inhibition above about 16%, passing the limit was not always enough
Rtt109 Vps75 = inhibitors of C. albicans Rtt109/Vps75 HAT, primary screen, biochemical, ThioGlo CoA-SH fluorescence, plate reader. hit rate 0.16% among 330,000. purified Rtt109/Vps75, 4 h. Histone acetyltransferase RTT109 (Candida albicans (strain SC5314 / ATCC MYA-2876)), …. inhibition, % at 34.9 µM;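 active = inhibition of at least 50% in every replicate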
Target sequence (Q5AAJ8 whole entry, looked up): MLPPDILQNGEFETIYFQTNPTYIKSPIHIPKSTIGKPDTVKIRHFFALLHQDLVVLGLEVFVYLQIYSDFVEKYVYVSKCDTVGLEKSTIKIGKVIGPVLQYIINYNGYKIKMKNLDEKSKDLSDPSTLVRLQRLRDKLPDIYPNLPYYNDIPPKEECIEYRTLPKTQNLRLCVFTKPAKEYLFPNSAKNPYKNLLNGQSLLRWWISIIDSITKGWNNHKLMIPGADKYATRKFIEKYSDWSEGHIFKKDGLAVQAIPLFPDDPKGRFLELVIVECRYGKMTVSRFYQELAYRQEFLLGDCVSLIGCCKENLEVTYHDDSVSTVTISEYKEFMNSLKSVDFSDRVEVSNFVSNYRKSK
Active calls of the source: *; nt = not tested or not shown. An excerpt weighted towards active compounds, which were near 1.7% of everything screened.

SMILES	FN deposit inh	SKKanGAS inh	CSC inhib	PfHsp90 yeast 2	PglD DTNB	Rtt109 Vps75
Cc1noc(C)c1NC(=O)Nc1ccc2c(c1)C(=O)N([C@H](C)CO)C[C@@H](C)[C@@H](CN(C)Cc1ccc(C(=O)O)cc1)OCCCC[C@@H](C)O2	nt	nt	nt	nt	0	nt
CCC(C)c1ccccc1NS(=O)(=O)c1cnn(CC)c1 (centres undefined)	-4	53*	-12	6	5	-1
CC(C)N(CCC(=O)c1ccc2ccccc2c1)Cc1ccccc1	-4	nt	75*	114*	-1	-13
CCC1=NN(C(=O)c2ccc(Cl)cc2)C(O)(c2ccc(C)cc2)C1 (centres undefined)	5	-2	99*	-1	-1	7
Clc1ccc(-c2ccc(CNCc3ccccn3)o2)cc1	-8	57*	-8	-61	6	-2
C[C@@H]1CN(C)C(=O)Cc2cc([N+](=O)[O-])ccc2O[C@H]1CN(C)C(=O)OC(C)(C)C	-22	nt	nt	nt	nt	nt
O=Nc1ccc(Cl)cn1	14	nt	nt	nt	nt	nt
CN(C(=S)NC(=O)c1ccccc1Br)C1CCCCC1	nt	4	-1	nt	0	nt
C/C(=N\NC(=O)c1ccccc1NC(=O)c1ccc(Cl)cc1)c1ccncc1	-3	76*	136*	32	nt	-2
O=C(C[C@@H]1CC[C@@H]2NC[C@H](O)COC[C@H]2O1)NCCN1CCCC1	-6	nt	nt	nt	nt	nt
NC1=C(Cl)C(=O)c2ccc(S(N)(=O)=O)cc2C1=O	31*	nt	nt	9	-2	3
CCNC(=S)NNC(=O)c1ccc(OC)cc1	-7	0	-11	7	-1	0
CCCCCC(=O)NNC(=O)c1c(O)c2ccccc2n(CC)c1=O	0	94*	2	22	nt	6
CC1(C)C=Cc2c(c3c(c4c(=O)c(-c5ccc(O)cc5)coc24)OC(C)(C)CC3)O1	nt	43	100*	-49	-3	6
CCC(=O)Nc1nc2ccc(NC(C)=O)cc2s1	nt	-5	-3	10	1	-12
Cc1ccc(C(=O)CSc2ncn[nH]2)cc1	nt	-2	0	-18	6	8
CC(C)c1ccc(/C=N/NC(=O)c2cccc(Cl)c2)cc1	8	-4	91*	12	nt	2
CCCC[n+]1c(C)sc2cc(OC)ccc21	-8	6	nt	-13	nt	185*
CS(=O)(=O)c1ccc2nc(NC(=O)c3cccc(NS(=O)(=O)c4ccc(F)c(F)c4)c3)sc2c1	3	37	66	-10	nt	20
O=C(NNc1ccccc1Br)C(=O)n1ccc2ccccc21	9	12	85*	19	nt	3
C[C@H]1CCCCO[C@H](CN(C)C)[C@@H](C)CN([C@@H](C)CO)C(=O)c2cc(NC(=O)c3ccccc3)ccc2O1	nt	nt	nt	nt	2	nt
O=C1NC(=Nc2ccc(Cl)cc2)SC1Cc1cc(Cl)ccc1Cl (centres undefined)	-2	82*	nt	4	nt	-3
O=C1OC(c2ccccc2)(c2cc(Br)c(O)c(Br)c2)c2ccccc21 (centres undefined)	5	nt	nt	115*	3	0
Cc1cc(C)n2ncc(C(=O)NCc3ccccc3)c2n1	3	1	2	-65	2	7
CCOc1cc(S(=O)(=O)Nc2ccc(CC)cc2)ccc1Cl	-4	2	123*	nt	-6	35
SMILES	FN deposit inh	SKKanGAS inh	CSC inhib	PfHsp90 yeast 2	PglD DTNB	Rtt109 Vps75
CC(C)NC(=O)Nc1ccc2c(c1)CC(=O)N([C@H](C)CO)C[C@@H](C)[C@@H](CN(C)S(=O)(=O)c1ccc(Cl)cc1)O2	-4	nt	nt	nt	9	nt
Cc1ccc(NNC(=O)c2cc(C(C)(C)C)nn2Cc2ccccc2)cc1	8	60*	93*	-8	-3	1
CC(C)c1cn(CC[C@@H]2CC[C@H](NC(=O)c3cccc(F)c3)[C@H](CO)O2)nn1	-14	nt	nt	nt	0	nt
Cc1ccc(C)c(NC(=O)c2cc(-c3ccccc3)nn2-c2ccccc2)c1	-2	-9	89*	-15	2	-3
[O-][n+]1cccc2c(Br)cc(Br)c(O)c21	-17	76*	8	107*	2	nt
COc1ccc(S(=O)(=O)Nc2cccc3c2O[C@@H](CN(C)S(=O)(=O)c2cn(C)cn2)[C@@H](C)CN([C@@H](C)CO)C3=O)cc1	-6	nt	nt	nt	1	nt
O=C(Oc1ccc(N(C(=O)c2ccncc2)S(=O)(=O)c2ccc(F)cc2)cc1)c1ccncc1	nt	2	-3	-15	-3	-5
OC1CC2CCC(C1)N2CCCN1c2ccccc2Sc2ccc(Cl)cc21 (centres undefined)	7	nt	nt	nt	3	22
O=[N+]([O-])c1ccc(COc2ccc(-c3[nH]ncc3-c3ccc(Cl)cc3)c(O)c2)cc1	-2	95*	82*	4	-3	3
O=P(NC1CCCCC1)(c1ccccc1)c1ccccc1	4	nt	nt	nt	5	2
O=C(Nc1ccc(-n2ccc(C(F)(F)F)n2)cc1)Nc1cccc(Cl)c1	7	2	44	4	nt	7
CCCOc1ccc(/C=N/Nc2cc(N3CCOCC3)ncn2)c(O)c1	4	-10	98*	-17	11	3
O=C(C[C@H]1C=C[C@H](NC(=O)NC2CCCCC2)[C@@H](CO)O1)NCc1ccc(F)cc1	0	nt	nt	nt	1	nt
CC(C)NC(=O)N[C@H]1C=C[C@@H](CC(=O)N2CCCCC2)O[C@H]1CO	-2	nt	nt	nt	0	nt
COc1cc(/C=C/C(=O)OCC(=O)c2c(N)n(C)c(=O)n(C)c2=O)ccc1OC(F)F	-11	19	-1	-19	nt	-1
CCCNC(=O)N(C)C[C@@H]1Oc2ncc(-c3ccc(OC)cc3)cc2C(=O)N([C@H](C)CO)C[C@@H]1C	nt	nt	nt	nt	-2	nt
C=CCn1c(C)cc(C(=O)CSc2nnc(NC(C)C)s2)c1C	nt	1	-11	10	2	0
